The results in this text go back to ChEMBL document CHEMBL4393705, “New chalcone-sulfonamide hybrids exhibiting anticancer and antituberculosis activity” (Eur J Med Chem, 2019).

Type in all cases: functional
One test has as its system HCC 2998. Nature of the test: Anticancer activity against human HCC2998 cells assessed as cell growth inhibition measured after 48 hrs by SRB assay. Conditions: HCC 2998, 48 h. The method in brief: (§1)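 NCI-60 five-dose screen at 100, 10, 1.0, 0.1 and 0.01 µM final. Cells in RPMI-1640 with 5% FBS and 2 mM glutamine were seeded 24 h ahead at 37°C, 5% CO2. Compound exposure was 48 h, followed by TCA fixation and SRB staining, read at 515 nm. GI50 is the concentration giving 50% lower net protein increase than control, using time-zero plates.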

Another test concerns RPMI-8226. Nature of the test: Anticancer activity against human RPMI8226 cells assessed as increase in cell death at 10 uM after 48 hrs by SRB assay relative to control. The method in brief: (§2)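 NCI-60 single-dose screen at 10 µM in RPMI-1640 with 5% FBS and 2 mM glutamine. Exposure was 48 h at 37°C, 5% CO2, with time-zero plates fixed at dosing. Read-out was TCA fixation and SRB at 515 nm. Growth percent = (Ti−Tz)/Tz×100 where Ti<Tz, so negative values mean net cell loss.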

The next test relates to HOP-92. Briefly: Anticancer activity against human HOP92 cells assessed as increase in cell death at 10 uM after 48 hrs by SRB assay relative to control. The method in brief:
as §2
For orientation: The SRB assay estimates cell density from bound dye.

Test [1] relates to 786-0. Nature of the test: Anticancer activity against human 786-O cells assessed as increase in cell death at 10 uM after 48 hrs by SRB assay relative to control. Put shortly:
as §2

The test system of a further test is PC-3. Nature of the test: Anticancer activity against human PC3 cells assessed as increase in cell death at 10 uM after 48 hrs by SRB assay relative to control. The method in brief:
as §2

Test [2] concerns K562. Briefly: Anticancer activity against human K562 cells assessed as cell growth inhibition measured after 48 hrs by SRB assay. Particulars: K562, 48 h; for CC50: read-out: LC50 (the source's name). The method in brief:
as §1

The next test has as its system MOLT-4. Nature of the test: Anticancer activity against human MOLT4 cells assessed as cell growth inhibition measured after 48 hrs by SRB assay. Particulars: MOLT-4, 48 h. The method in brief:
as §1

The subject of a further test is SF-268. Nature of the test: Anticancer activity against human SF268 cells assessed as cell growth inhibition measured after 48 hrs by SRB assay. Particulars: SF-268, 48 h. Put shortly: as §1
In a further test the test system is MDA-MB-435. Nature of the test: Anticancer activity against human MDA-MB-435 cells assessed as cell growth inhibition measured after 48 hrs by SRB assay. Conditions: MDA-MB-435, 48 h. Put shortly: as §1
The test system of the next test is OVCAR-8. Nature of the test: Anticancer activity against human OVCAR8 cells assessed as cell growth inhibition measured after 48 hrs by SRB assay. Conditions: OVCAR-8, 48 h. The method in brief:
as §1

Test [3] deals with 786-0. Briefly: Anticancer activity against human 786-O cells assessed as cell growth inhibition measured after 48 hrs by SRB assay. Conditions: 786-0, 48 h; for CC50: read-out: LC50 (the source's name). The method in brief:
as §1

The test system of a further test is HCT-116. Briefly: Anticancer activity against human HCT116 cells assessed as increase in cell death at 10 uM after 48 hrs by SRB assay relative to control. The method in brief: as §2
A further test deals with M14. Nature of the test: Anticancer activity against human M14 cells assessed as increase in cell death at 10 uM after 48 hrs by SRB assay relative to control. The method in brief: as §2
Test [4] deals with K562. Nature of the test: Anticancer activity against human K562 cells assessed as tumour cell growth at 10 uM after 48 hrs by SRB assay relative to control. Put shortly: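 NCI 60-line primary screen at a single 10 μM dose in RPMI-1640 with 5% FBS and 2 mM L-glutamine. Cells were preincubated 24 h at 37 °C in 5% CO₂, with time-zero plates fixed with TCA. Compounds (DMSO, diluted in gentamicin medium) were incubated 48 h, then cells TCA-fixed and stained with 0.4% SRB (A515). Growth percent was derived from time-zero, control and treated absorbances.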

The next test relates to SF-539. Nature of the test: Anticancer activity against human SF539 cells assessed as increase in cell death at 10 uM after 48 hrs by SRB assay relative to control. The method in brief:
(§3)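 NCI single-dose screen at 10 µM. Cells in RPMI-1640 with 5% FBS and 2 mM L-glutamine, preincubated 24 h, then exposed 48 h at 37°C, 5% CO2. Protein measured by TCA fixation and SRB staining, absorbance 515 nm. Growth percent is calculated against time-zero and untreated control plates; negative values indicate net cell loss.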

The next test deals with U-251. Nature of the test: Anticancer activity against human U251 cells assessed as increase in cell death at 10 uM after 48 hrs by SRB assay relative to control. The method in brief: as §3

Where only a bound is given, the exact number is not on record here.

The term GI50 denotes the concentration that inhibits growth by half. Usually LC50 stands for the concentration lethal to half of the exposed cells or organisms. `COc1ccc(C(=O)/C=C/c2ccc(Cl)cc2)cc1S(N)(=O)=O`: the 50% growth inhibitory concentration (GI50) in the test with HCC 2998 worked out at 1.78 µM; in the test with K562 [2], 0.57 µM; with MOLT-4, 2.93 µM; with SF-268 it was 3.13 µM; with MDA-MB-435, 4.34 µM; with OVCAR-8 it was 3.55 µM. Further, the 50% growth inhibitory concentration (GI50) in the test on 786-0 [3] was found to be 1.74 µM. Further, the 50% lethal concentration (LC50) is 7.48 µM in the test with HCC 2998 and above 100 µM in the test with MOLT-4. The Activity with RPMI-8226 worked out at 31.74%; in the test with HOP-92, 26.57%; with 786-0 [1], 30.67%; in the test on PC-3, 55.63%; in the test on HCT-116 it was 78.33%; in the test on M14, 57.32%. In addition, the CC50 in the test on K562 [2] was above 100 µM; in the test with 786-0 [3], 7.82 µM. Further, the LC50 (concentration giving 50% net cell kill) amounted to 38.3 µM with SF-268 and 32.6 µM with OVCAR-8. Also, the LC50 (concentration killing 50% of cells present at time zero) in the test on MDA-MB-435 stood at 41.6 µM.
Regarding `COc1ccc(C(=O)/C=C/c2ccc(Cl)cc2)cc1S(=O)(=O)Nc1c(N)nc(SC)[nH]c1=O`, the 50% growth inhibitory concentration (GI50) in the test with HCC 2998 turned out to be 1.92 µM; in the test on K562 [2], 2.77 µM; in the test with MOLT-4, 3.71 µM; with SF-268 it was 2.69 µM; with MDA-MB-435, 2.95 µM; in the test with OVCAR-8, 3.07 µM. For the same compound, in the test on 786-0 [3], the 50% growth inhibitory concentration (GI50) came to 1.95 µM. The LC50 was 6.5 µM in the test with HCC 2998 and above 100 µM in the test with MOLT-4. Besides, the Activity was 3.84% with K562 [4], 5.49% in the test on SF-539 and 4.2% in the test with U-251. Moreover, the CC50 was above 100 µM in the test with K562 [2] and 8.74 µM in the test on 786-0 [3]. In addition, the LC50 (concentration giving 50% net cell kill) with SF-268 stood at 36.1 µM; in the test on OVCAR-8, 37.1 µM. Moreover, the LC50 (concentration killing 50% of cells present at time zero) in the test on MDA-MB-435 stood at 48 µM.
